Data published in ChEMBL document CHEMBL1649518, “Safety and outcomes of open-label deferasirox iron chelation therapy for mucormycosis” (Antimicrob Agents Chemother, 2009).

Assays:
Type in all cases: organism-based
Parameters in all cases: route oral
Settings in all cases: in vivo, 336 h
[1] = system: Homo sapiens; test: Toxicity in patient with mucormycosis assessed as alkaline phosphatase level at 5 to 20 mg/kg/day, po for 14 days (reference value: 126 U/l)
Procedure, shortened: (§1)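 Open-label deferasirox given to patients with mucormycosis. One patient with coexisting hepatic disease received 5 mg/kg of body weight/day for 20 days. Laboratory values were reported as medians (interquartile range) at diagnosis, at start of deferasirox, at end of deferasirox, and at a final time point.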

[2] = system: Homo sapiens; test: Toxicity in patient with mucormycosis assessed as platelet count at 5 to 20 mg/kg/day, po for 14 days (reference value: 217/uL); procedure, shortened: as §1
[3] = system: Homo sapiens; test: Toxicity in patient with mucormycosis assessed as absolute neutrophil count at 5 to 20 mg/kg/day, po for 14 days (reference value: 5.2/uL); procedure, shortened: as §1
[4] = system: Homo sapiens; test: Toxicity in patient with mucormycosis assessed as total bilirubin level at 5 to 20 mg/kg/day, po for 14 days (reference value: 0.8 mg/dl); procedure, shortened: as §1
[5] = system: Homo sapiens; test: Toxicity in patient with mucormycosis assessed as WBC count at 5 to 20 mg/kg/day, po for 14 days (reference value: 8.1/uL); procedure, shortened: as §1
[6] = system: Homo sapiens; test: Toxicity in patient with mucormycosis assessed as aspartate transaminase level at 5 to 20 mg/kg/day, po for 14 days (reference value: 27 U/l); procedure, shortened: as §1
[7] = system: Homo sapiens; test: Toxicity in patient with mucormycosis assessed as glucose level at 5 to 20 mg/kg/day, po for 14 days (reference value: 131 mg/dl); procedure, shortened: as §1
[8] = system: Homo sapiens; test: Toxicity in patient with mucormycosis assessed as hemoglobin level at 5 to 20 mg/kg/day, po for 14 days (reference value: […]); procedure, shortened: as §1
[9] = system: Homo sapiens; test: Toxicity in patient with mucormycosis assessed as creatinine level at 5 to 20 mg/kg/day, po for 14 days (reference value: 1.6 mg/dl); procedure, shortened: as §1
[10] = system: Homo sapiens; test: Toxicity in patient with mucormycosis assessed as alanine transaminase level at 5 to 20 mg/kg/day, po for 14 days (reference value: 21 U/l); procedure, shortened: as §1
[11] = system: Homo sapiens; test: Toxicity in patient with mucormycosis assessed as blood urea nitrogen level at 5 to 20 mg/kg/day, po for 14 days (reference value: 34 mg/dl); procedure, shortened: as §1

Question: How did the Activity [1] turn out when O=C(O)c1ccc(-n2nc(-c3ccccc3O)nc2-c2ccccc2O)cc1 [DEFERASIROX] was run?
Answer: 314 U/L

Question: And the Activity [2]?
Answer: 199 10^3 cells/µL

Question: What about the Activity [3] of the same molecule?
Answer: 5.4 10^3 cells/µL

Question: And the Activity [4]?
Answer: 0.6 mg/dL

Question: What about the Activity [5] of the same molecule?
Answer: 10.8 10^3 cells/µL

Question: What about the Activity [6] of the same molecule?
Answer: 28 U/L

Question: And the Activity [7]?
Answer: 104 mg/dL

Question: What about the Activity [8] of the same molecule?
Answer: 9 g/dL

Question: What about the Activity [9] of the same molecule?
Answer: 1.9 mg/dL

Question: And the Activity [10]?
Answer: 49 U/L

Question: And the Activity [11]?
Answer: 43 mg/dL
